Results published in ChEMBL document CHEMBL3351240, “Antinociceptive properties of physalins from Physalis angulata” (J Nat Prod, 2014).
Active and inactive are the calls of the source.

Legend:
[1] = system: Mus musculus; assay: Antinociceptive activity in Swiss Webster mouse assessed as inhibition of formalin-induced early phase pain response at 5 mg/kg, ip dosed 40 mins before formalin injection; assay type: functional, organism-based; set-up: dose 5 mg/kg
In short: (§1)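 Mice acclimated 30 min in chamber, dosed ip 40 min before sc injection of 20 μL 2.5% formalin into dorsal hind paw; licking time of injected paw scored 0−10 min (early phase) and 10−30 min (late phase); n = 7−10; ANOVA with Tukey.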

[2] = system: Mus musculus; assay: Antinociceptive activity in Swiss Webster mouse assessed as increase in reaction time at 5 mg/kg, ip measured after 3 hrs by tail flick test; assay type: functional, organism-based; set-up: dose 5 mg/kg
In short: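 Mice habituated to restraint cylinder 20 min/day for 5 days; distal 2 cm of tail immersed in 48 ± 0.5 °C water; tail withdrawal latency measured before and after ip dosing (5% DMSO/saline vehicle); 10 s cutoff; n = 6; two-way ANOVA with Bonferroni.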

[3] = system: Mus musculus; assay: Antinociceptive activity in Swiss Webster mouse assessed as inhibition of formalin-induced late phase pain response at 5 mg/kg, ip dosed 40 mins before formalin injection; assay type: functional, organism-based; set-up: dose 5 mg/kg; in short: as §1
[4] = system: Mus musculus; assay: Antinociceptive activity in Swiss Webster mouse assessed as increase in latency time at 5 mg/kg, ip measured after 1 hr by hot plate test; assay type: functional, organism-based; set-up: dose 5 mg/kg
In short: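 Hot plate held at 55 ± 1 °C; male Swiss Webster mice; reaction time to hind paw licking or jumping recorded before and after ip dosing (vehicle 5% DMSO in saline); data as difference from baseline; 10 s cutoff; n = 6; two-way ANOVA with Bonferroni.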

[5] = system: Mus musculus; assay: Antinociceptive activity in Swiss Webster mouse assessed as inhibition of acetic acid-induced abdominal constrictions at 10 mg/kg, ip dosed 40 mins before acetic acid injection; assay type: functional, organism-based; set-up: dose 10 mg/kg; conditions: Abdomen
In short: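 Male Swiss Webster mice dosed ip 40 min before ip acetic acid 0.8% v/v (10 mL/kg). Writhes (abdominal contraction with hind limb stretching) counted 0–30 min after injection in a glass cylinder. Mean writhing scores ± SEM, n = 10 per group; ANOVA with Tukey.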

[6] = system: Mus musculus; assay: Antinociceptive activity in Swiss Webster mouse assessed as inhibition of formalin-induced late phase pain response at 10 mg/kg, ip dosed 40 mins before formalin injection; assay type: functional, organism-based; set-up: dose 10 mg/kg
In short: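 Mice acclimated 30 min, dosed ip 40 min before 20 μL 2.5% formalin sc into dorsal hind paw. Licking time of injected paw scored 10–30 min (late phase), mirror-aided observation. Mean ± SEM, n = 7−10; ANOVA with Tukey.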

[7] = system: Mus musculus; assay: Antiinflammatory activity in Swiss Webster mouse assessed as reduction in hyperalgesia at 2 mg/kg, ip dosed 40 mins before CFA injection and measured 2 to 6 hrs post CFA stimulus; assay type: functional, organism-based; set-up: dose 2 mg/kg
In short: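 Male Swiss Webster mice (22−28 g) given drug ip (dexamethasone in 10% ethanol in saline) 40 min before 20 μL CFA (1 mg/mL heat-killed M. tuberculosis in paraffin oil/mannide monooleate) sc into right hind paw plantar region. Mechanical threshold by von Frey filaments, up−down method, at 2, 4, 6 h. Mean ± SEM, n = 6; two-way ANOVA with Bonferroni.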

[8] = system: Mus musculus; assay: Reduction in TNFalpha level in Swiss Webster mouse 2 mg/kg, ip dosed 40 mins before CFA injection and measured 3 hrs post CFA stimulus by ELISA method; assay type: functional, organism-based; set-up: dose 2 mg/kg; conditions: at 2 mg/kg
In short: (§2)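 Mice dosed ip (dexamethasone in 10% ethanol in saline) 40 min before intraplantar CFA; paw skin removed under terminal halothane anesthesia, homogenized 100 mg/mL in PBS with 0.4 M NaCl, 0.05% Tween 20 and protease inhibitors, centrifuged 3000g 10 min, supernatant frozen −70 °C; cytokine by ELISA as pg/mL. n = 6; two-way ANOVA with Bonferroni.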

[9] = system: Mus musculus; assay: Reduction in IL1-beta level in Swiss Webster mouse 2 mg/kg, ip dosed 40 mins before CFA injection and measured 3 hrs post CFA stimulus by ELISA method; assay type: functional, organism-based; set-up: dose 2 mg/kg; conditions: at 2 mg/kg; in short: as §2
[10] = system: Mus musculus; assay: Antiinflammatory activity in Swiss Webster mouse assessed as reduction in paw edema at 2 mg/kg, ip dosed 40 mins before CFA injection and measured 2 to 6 hrs post CFA stimulus; assay type: functional, organism-based; set-up: dose 2 mg/kg
In short: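 Male Swiss Webster mice given drug ip (dexamethasone in 10% ethanol in saline) 40 min before intraplantar CFA (20 μL). Paw volume by plethysmometer before and after CFA, at 2, 4, 6 h; expressed as percent increase in paw volume. Mean ± SEM, n = 6; two-way ANOVA with Bonferroni.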

[11] = system: Mus musculus; assay: CNS toxicity in Swiss Webster mouse assessed as reduction in motor performance at 10 mg/kg, ip after 40 mins by rotarod test; assay type: organism-based; set-up: dose 10 mg/kg, route intraperitoneal; conditions: in vivo
In short: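 Rota-rod test: 3 cm bar at 8 rpm; mice pre-selected 24 h earlier by remaining on bar for two consecutive 120 s periods; placed on rod 40 min after ip dosing; time on bar recorded up to 120 s; n = 6; one-way ANOVA with Tukey.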

[12] = system: Mus musculus; assay: CNS toxicity in Swiss Webster mouse assessed as reduction in motor performance at 10 mg/kg, ip after 40 mins by open field test; assay type: organism-based; set-up: dose 10 mg/kg, route intraperitoneal; conditions: in vivo
In short: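 Open-field test 40 min after ip dosing: mice placed singly in 40 × 60 × 50 cm box with 12 floor squares; squares crossed with all four paws counted over 3 min; n = 6; one-way ANOVA with Tukey.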

CN1CC[C@]23c4c5ccc(O)c4O[C@H]2[C@@H](O)C=C[C@H]3[C@H]1C5
inhibition [1]: Active
Activity [2]: Active
inhibition [3]: Active
Activity [4]: Active

COc1ccc2c(c1)c(CC(=O)O)c(C)n2C(=O)c1ccc(Cl)cc1
inhibition [5]: Active
inhibition [6]: Active

C[C@@H]1C[C@H]2[C@@H]3CCC4=CC(=O)C=C[C@]4(C)[C@@]3(F)[C@@H](O)C[C@]2(C)[C@@]1(O)C(=O)CO
inhibition [7]: Active
inhibition [8]: Active
inhibition [9]: Active
inhibition [10]: Active

CN1C(=O)CN=C(c2ccccc2)c2cc(Cl)ccc21 [DIAZEPAM]
Activity [11]: Toxic
Activity [12]: Toxic
